Experimental data as given in ChEMBL document CHEMBL2176968, “Identification of less lipophilic riminophenazine derivatives for the treatment of drug-resistant tuberculosis” (J Med Chem, 2012).
Values after ≈ are worked out from the molar mass of the structure shown.

Key:
[1] = Selectivity index, ratio of IC50 for african green monkey Vero cells to MIC for Mycobacterium tuberculosis H37Rv ATCC 27294; type: functional
Vero = assay: Cytotoxicity against african green monkey Vero cells after 48 hrs by MTT assay; type: cell-based; settings: Chlorocebus sabaeus
Summary of the method: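 Vero cells were exposed to compound. The IC50 was taken as the concentration inhibiting 50% of growth relative to an untreated control.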

[2] = test system: Mycobacterium tuberculosis; assay: Antimycobacterial activity against Mycobacterium tuberculosis H37Rv ATCC 27294 after 7 days by microplate Alamar blue assay; type: functional; settings: H37Rv ATCC 27294, 168 h
Summary of the method: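 Run in 96-well plates against M. tuberculosis H37Rv using the Alamar Blue read-out. The MIC was taken as the lowest concentration giving >90% growth inhibition.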

Mus musculus = assay: Acute toxicity in mouse assessed as survival at 500 mg/kg, po measured for 7 days; type: organism-based; parameters: dose 500 mg/kg, route oral; settings: in vivo, 168 h
Summary of the method: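 Mice given one oral dose of 500 mg/kg, then observed for 7 days. The number of surviving mice was recorded.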

SMILES	Selectivity Index [1]	IC50 (Vero)	MIC [2]	Activity (Mus musculus)
COc1ncccc1Nc1cc2nc3ccccc3n(-c3ccc(Br)cc3)c-2c/c1=N\C(C)C	1306	> 64 µg/mL	0.049 µg/mL (≈ 0.0953 µM)	
COc1ncccc1Nc1cc2nc3ccccc3n(-c3ccc(Br)cc3)c-2c/c1=N\C1CCC(OC)CC1 (configuration not stated)	2065	> 64 µg/mL	0.031 µg/mL (≈ 0.053 µM)	Non-toxic
FC(F)(F)c1ccc(-n2c3c/c(=N\CCN4CCOCC4)c(Nc4cccnc4)cc-3nc3ccccc32)cc1	159	19.9 µg/mL (≈ 36.5 µM)	0.125 µg/mL (≈ 0.23 µM)	
COC1CCC(/N=c2\cc3n(-c4ccc(C(F)(F)F)cc4)c4ccccc4nc-3cc2Nc2ccc(C)nc2)CC1 (configuration not stated)	2089	33.4 µg/mL (≈ 60 µM)	0.016 µg/mL (≈ 0.0287 µM)	
CC(C)CN1CCC(/N=c2\cc3n(-c4ccc(F)cc4)c4ccccc4nc-3cc2Nc2cccnc2)CC1	242	30.3 µg/mL (≈ 58.1 µM)	0.125 µg/mL (≈ 0.24 µM)	
Cc1ncccc1Nc1cc2nc3ccccc3n(-c3ccc(C(F)(F)F)cc3)c-2c/c1=N\C(C)C	4571	> 64 µg/mL	0.014 µg/mL (≈ 0.0287 µM)	
Cc1ncccc1Nc1cc2nc3ccccc3n(-c3ccc(Br)cc3)c-2c/c1=N\C(C)C	635	39.4 µg/mL (≈ 79 µM)	0.062 µg/mL (≈ 0.124 µM)	
Clc1ccc(-n2c3c/c(=N\C4CCOCC4)c(Nc4cncc(Br)c4)cc-3nc3ccccc32)cc1	1778	> 64 µg/mL	0.036 µg/mL (≈ 0.0642 µM)	
COC1CCC(/N=c2\cc3n(-c4ccc(C(F)(F)F)cc4)c4ccccc4nc-3cc2Nc2cccnc2C)CC1 (configuration not stated)	5818	> 64 µg/mL	0.011 µg/mL (≈ 0.0197 µM)	
Cc1ccc(Nc2cc3nc4ccccc4n(-c4ccc(Br)cc4)c-3c/c2=N\C(C)C)cn1	64	3.12 µg/mL (≈ 6.26 µM)	0.049 µg/mL (≈ 0.0983 µM)	
COC1CCC(/N=c2\cc3n(-c4ccc(F)cc4)c4ccccc4nc-3cc2Nc2ccc(C)nc2)CC1 (configuration not stated)	1067	> 64 µg/mL	0.06 µg/mL (≈ 0.118 µM)	
Cc1ccc(Nc2cc3nc4ccccc4n(-c4ccc(Br)cc4)c-3c/c2=N\C2CCOCC2)cn1	493	21.7 µg/mL (≈ 40.2 µM)	0.044 µg/mL (≈ 0.0814 µM)	
COC1CCC(/N=c2\cc3n(-c4ccc(Br)cc4)c4ccccc4nc-3cc2Nc2cccnc2C)CC1 (configuration not stated)	2788	41.8 µg/mL (≈ 73.6 µM)	0.015 µg/mL (≈ 0.0264 µM)	Toxic
Cc1ccc(-n2c3c/c(=N\C(C)C)c(Nc4cccnc4)cc-3nc3ccccc32)cc1	45	2.71 µg/mL (≈ 6.46 µM)	0.06 µg/mL (≈ 0.143 µM)	
CC(C)CN1CCC(/N=c2\cc3n(-c4ccc(C(F)(F)F)cc4)c4ccccc4nc-3cc2Nc2cccnc2)CC1	450	27 µg/mL (≈ 47.3 µM)	0.06 µg/mL (≈ 0.105 µM)	
Cc1ccc(Nc2cc3nc4ccccc4n(-c4ccc(C(F)(F)F)cc4)c-3c/c2=N\C2CCOCC2)cn1	1098	35.1 µg/mL (≈ 66.3 µM)	0.032 µg/mL (≈ 0.0604 µM)	
CN1CCC(/N=c2\cc3n(-c4ccc(F)cc4)c4ccccc4nc-3cc2Nc2cccnc2)CC1	26	6.44 µg/mL (≈ 13.5 µM)	0.25 µg/mL (≈ 0.522 µM)	
Cc1ccc(Nc2cc3nc4ccccc4n(-c4ccc(F)cc4)c-3c/c2=N\C2CCOCC2)cn1	112	14 µg/mL (≈ 29.3 µM)	0.125 µg/mL (≈ 0.261 µM)	
Cc1ccc(Nc2cc3nc4ccccc4n(-c4ccc(Cl)cc4)c-3c/c2=N\C(C)C)cn1	118	7.09 µg/mL (≈ 15.6 µM)	0.06 µg/mL (≈ 0.132 µM)	
CN1CCC(/N=c2\cc3n(-c4ccc(Cl)cc4)c4ccccc4nc-3cc2Nc2cccnc2)CC1	45	5.58 µg/mL (≈ 11.3 µM)	0.125 µg/mL (≈ 0.253 µM)	
COc1ncccc1Nc1cc2nc3ccccc3n(-c3ccc(OC(F)(F)F)cc3)c-2c/c1=N\C(C)C	2286	> 64 µg/mL	0.028 µg/mL (≈ 0.0539 µM)	
COC1CCC(/N=c2\cc3n(-c4ccc(Cl)cc4)c4ccccc4nc-3cc2Nc2cccnc2)CC1 (configuration not stated)	401	12 µg/mL (≈ 23.6 µM)	0.03 µg/mL (≈ 0.0588 µM)	
Clc1ccc(-n2c3c/c(=N\C4CCOCC4)c(Nc4cccnc4)cc-3nc3ccccc32)cc1	83	2.5 µg/mL (≈ 5.19 µM)	0.03 µg/mL (≈ 0.0622 µM)	
CC(C)/N=c1\cc2n(-c3ccc(C(F)(F)F)cc3)c3ccccc3nc-2cc1Nc1cccnc1	655	19.7 µg/mL (≈ 41.5 µM)	0.03 µg/mL (≈ 0.0634 µM)	
Clc1ccc(-n2c3c/c(=N\CCN4CCOCC4)c(Nc4cccnc4)cc-3nc3ccccc32)cc1	16	4.02 µg/mL (≈ 7.87 µM)	0.25 µg/mL (≈ 0.489 µM)	
COC1CCC(/N=c2\cc3n(-c4ccc(Br)cc4)c4ccccc4nc-3cc2Nc2cccnc2)CC1 (configuration not stated)	30	1.88 µg/mL (≈ 3.39 µM)	0.062 µg/mL (≈ 0.112 µM)	
CC(C)CN1CCC(/N=c2\cc3n(-c4ccc(OC(F)(F)F)cc4)c4ccccc4nc-3cc2Nc2cccnc2)CC1	93	5.6 µg/mL (≈ 9.55 µM)	0.06 µg/mL (≈ 0.102 µM)	
Cc1ncccc1Nc1cc2nc3ccccc3n(-c3ccc(F)cc3)c-2c/c1=N\C(C)C	449	14.4 µg/mL (≈ 32.8 µM)	0.032 µg/mL (≈ 0.0731 µM)	

SMILES	Selectivity Index [1]	IC50 (Vero)	MIC [2]	Activity (Mus musculus)
COC1CCC(/N=c2\cc3n(-c4ccc(Br)cc4)c4ccccc4nc-3cc2Nc2ccc(C)nc2)CC1 (configuration not stated)	409	39.7 µg/mL (≈ 69.8 µM)	0.097 µg/mL (≈ 0.171 µM)	
Cc1ncccc1Nc1cc2nc3ccccc3n(-c3ccc(Cl)cc3)c-2c/c1=N\C1CCOCC1	163	27.4 µg/mL (≈ 55.3 µM)	0.168 µg/mL (≈ 0.339 µM)	
COC1CCC(/N=c2\cc3n(-c4ccc(F)cc4)c4ccccc4nc-3cc2Nc2cccnc2)CC1 (configuration not stated)	533	> 64 µg/mL	0.12 µg/mL (≈ 0.243 µM)	
Fc1ccc(-n2c3c/c(=N\C4CCOCC4)c(Nc4cccnc4)cc-3nc3ccccc32)cc1	123	7.36 µg/mL (≈ 15.8 µM)	0.06 µg/mL (≈ 0.129 µM)	
CC(C)/N=c1\cc2n(-c3ccc(F)cc3)c3ccccc3nc-2cc1Nc1cccnc1	208	6.25 µg/mL (≈ 14.8 µM)	0.03 µg/mL (≈ 0.0708 µM)	
Fc1ccc(-n2c3c/c(=N\CCN4CCOCC4)c(Nc4cccnc4)cc-3nc3ccccc32)cc1	30	15.1 µg/mL (≈ 30.5 µM)	0.5 µg/mL (≈ 1.01 µM)	
Cc1ccc(Nc2cc3nc4ccccc4n(-c4ccc(C(F)(F)F)cc4)c-3c/c2=N\C(C)C)cn1	1147	34.4 µg/mL (≈ 70.6 µM)	0.03 µg/mL (≈ 0.0615 µM)	
COc1ncccc1Nc1cc2nc3ccccc3n(-c3ccc(F)cc3)c-2c/c1=N\C1CCOCC1	1641	> 64 µg/mL	0.039 µg/mL (≈ 0.0787 µM)	
Brc1ccc(-n2c3c/c(=N\C4CCOCC4)c(Nc4cccnc4)cc-3nc3ccccc32)cc1	27	4.48 µg/mL (≈ 8.51 µM)	0.163 µg/mL (≈ 0.31 µM)	
FC(F)(F)Oc1ccc(-n2c3c/c(=N\CCN4CCOCC4)c(Nc4cccnc4)cc-3nc3ccccc32)cc1	129	16.1 µg/mL (≈ 28.8 µM)	0.125 µg/mL (≈ 0.223 µM)	
CC(C)/N=c1\cc2n(-c3ccccc3)c3ccccc3nc-2cc1Nc1cccnc1	66	3.93 µg/mL (≈ 9.69 µM)	0.06 µg/mL (≈ 0.148 µM)	
COc1ncccc1Nc1cc2nc3ccccc3n(-c3ccc(Cl)cc3)c-2c/c1=N\C(C)C	2133	> 64 µg/mL	0.03 µg/mL (≈ 0.0638 µM)	
COc1ncccc1Nc1cc2nc3ccccc3n(-c3ccc(OC(F)(F)F)cc3)c-2c/c1=N\C1CCOCC1	4000	> 64 µg/mL	0.016 µg/mL (≈ 0.0285 µM)	
COC1CCC(/N=c2\cc3n(-c4ccc(C(F)(F)F)cc4)c4ccccc4nc-3cc2Nc2cccnc2)CC1 (configuration not stated)	945	28.3 µg/mL (≈ 52.2 µM)	0.03 µg/mL (≈ 0.0552 µM)	
Cc1ncccc1Nc1cc2nc3ccccc3n(-c3ccc(Cl)cc3)c-2c/c1=N\C(C)C	1164	> 64 µg/mL	0.055 µg/mL (≈ 0.121 µM)	
CN1CCC(/N=c2\cc3n(-c4ccc(OC(F)(F)F)cc4)c4ccccc4nc-3cc2Nc2cccnc2)CC1	18	4.48 µg/mL (≈ 8.23 µM)	0.25 µg/mL (≈ 0.459 µM)	
CN1CCC(/N=c2\cc3n(-c4ccc(C(F)(F)F)cc4)c4ccccc4nc-3cc2Nc2cccnc2)CC1	83	10.4 µg/mL (≈ 19.6 µM)	0.125 µg/mL (≈ 0.236 µM)	
FC(F)(F)Oc1ccc(-n2c3c/c(=N\C4CCOCC4)c(Nc4cccnc4)cc-3nc3ccccc32)cc1	2133	> 64 µg/mL	0.03 µg/mL (≈ 0.0564 µM)	
CC(C)/N=c1\cc2n(-c3ccc(OC(F)(F)F)cc3)c3ccccc3nc-2cc1Nc1cccnc1	164	4.93 µg/mL (≈ 10.1 µM)	0.03 µg/mL (≈ 0.0613 µM)	
COC1CCC(/N=c2\cc3n(-c4ccc(OC(F)(F)F)cc4)c4ccccc4nc-3cc2Nc2cccnc2)CC1 (configuration not stated)	151	4.52 µg/mL (≈ 8.08 µM)	0.03 µg/mL (≈ 0.0536 µM)	
Cc1ccc(Nc2cc3nc4ccccc4n(-c4ccc(F)cc4)c-3c/c2=N\C(C)C)cn1	131	7.88 µg/mL (≈ 18 µM)	0.06 µg/mL (≈ 0.137 µM)	
CC(C)CN1CCC(/N=c2\cc3n(-c4ccc(Cl)cc4)c4ccccc4nc-3cc2Nc2cccnc2)CC1	60	15.1 µg/mL (≈ 28 µM)	0.25 µg/mL (≈ 0.465 µM)	
CC(C)/N=c1\cc2n(-c3ccc(Br)cc3)c3ccccc3nc-2cc1Nc1cccnc1	115	2.3 µg/mL (≈ 4.75 µM)	0.02 µg/mL (≈ 0.0413 µM)	
CSc1ccc(-n2c3c/c(=N\C(C)C)c(Nc4cccnc4)cc-3nc3ccccc32)cc1	37	1.83 µg/mL (≈ 4.05 µM)	0.05 µg/mL (≈ 0.111 µM)	
COC1CCC(/N=c2\cc3n(-c4ccc(Cl)cc4)c4ccccc4nc-3cc2Nc2cncc(Br)c2)CC1 (configuration not stated)	1231	> 64 µg/mL	0.052 µg/mL (≈ 0.0883 µM)	
Cc1ccc(Nc2cc3nc4ccccc4n(-c4ccc(Cl)cc4)c-3c/c2=N\C2CCOCC2)cn1	324	9.73 µg/mL (≈ 19.6 µM)	0.03 µg/mL (≈ 0.0605 µM)	
FC(F)(F)c1ccc(-n2c3c/c(=N\C4CCOCC4)c(Nc4cccnc4)cc-3nc3ccccc32)cc1	512	> 64 µg/mL	0.125 µg/mL (≈ 0.242 µM)	
